The values that follow come from ChEMBL document CHEMBL3822447, “4-(1,2-diarylbut-1-en-1-yl)isobutyranilide derivatives as inhibitors of topoisomerase II” (2016).

Molecules are shown by their SMILES. The source made the active and inactive calls. The rule behind the calls is not given here.

As usually defined, the GI50 is the concentration giving 50% growth inhibition.

Test [1] concerns HeLa. Nature of the test: Cytotoxicity against human HeLa cells assessed as cell growth inhibition after 72 hrs by trypan blue assay. Format: functional. In outline: (§1)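 HeLa (F-12 HAM) and MCF-7 (DMEM) kept in medium with 10% heat-inactivated FCS plus antibiotics; 4-5×10^4 cells/well seeded, compounds added after 24 h at various concentrations, then 72 h more. Viable cells counted by trypan blue; GI50 is the concentration giving 50% fewer cells than control. Mean ± SD from at least three independent experiments.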

For test [2], the target named is DNA topoisomerase 2-alpha (Homo sapiens) (UniProt P11388). Nature of the test: Inhibition of human recombinant topoisomerase 2 alpha-mediated relaxation of supercoiled pBR322 plasmid DNA at 50 to 100 uM after 60 mins by electrophoretic analysis. In outline:
(§2)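 Relaxation assay: 0.25 µg supercoiled pBR322 incubated with 1U human recombinant topoisomerase IIα and compound for 60 min at 37°C; m-AMSA reference at 10 µM. Stopped with SDS stop buffer plus 50 µg/mL proteinase K for 30 min at 37°C, run on 1% agarose, then stained with 1 µg/mL ethidium bromide in TAE.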

The subject of test [3] is HeLa. Nature of the test: Induction of apoptosis in human HeLa cells assessed as dead cells at 50 uM after 28 hrs by annexin V/FITC/propidium iodide staining-based flow cytometry (reference value: 1%). Format: functional. In outline: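 HeLa cells (2.0 x 10^5 per plate) seeded, grown 24 h in F-12 [HAM] with 10% heat-inactivated fetal calf serum, then exposed to test agent in complete medium for 28 h at 37 °C, 5% CO2. Cells were resuspended at 10^6 cells/mL in binding buffer and stained with annexin V-FITC plus propidium iodide for 15 min in the dark at room temperature. Read by flow cytometry.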

For test [4], the system named is HeLa. Description: Induction of apoptosis in human HeLa cells assessed as late apoptotic cells at 50 uM after 28 hrs by annexin V/FITC/propidium iodide staining-based flow cytometry (reference value: 1.2%). Format: functional. (Flow cytometry measures light scatter and fluorescence of single cells or particles in a stream.)
Test [5] in a line: Cytotoxicity against human OVCAR5 cells assessed as cell growth inhibition after 72 hrs by MTS assay. Format: functional. The following applies: OVCAR-5, 72 h. In outline: (§3)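 Cells grown in RPMI1640 with 10% FBS and 2 mM glutamine at 37°C, 5% CO2; plated at 15 000 cells/mL, treated with compounds 72 h after plating, and survival read by MTS after a further 72 h; dose-response curves plotted.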

In another test the test system is A2780. Description: Cytotoxicity against human A2780 cells assessed as cell growth inhibition after 72 hrs by MTS assay. The following applies: A2780, 72 h. In kind it is functional. The method in brief: as §3
In general terms: Tetrazolium assays rely on reduction of a dye to a coloured formazan, in cell work by metabolically active cells.

The subject of a further test is MCF7. Description: Cytotoxicity against human MCF7 cells assessed as cell growth inhibition after 72 hrs by trypan blue assay. In kind it is functional. The following applies: MCF7, 72 h. In outline:
as §1

Test [6] relates to HeLa. Nature of the test: Induction of mitochondrial membrane depolarization in human HeLa cells at 25 uM after 28 hrs by JC-1 staining-based flow cytometric analysis (reference value: 4%). Format: functional. In outline: (§4)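 HeLa cells (2.0 x 10^5) seeded, compound added after 24 h, then incubated 28 h. Cells loaded with JC-1 working solution for 30 min at 37°C, washed twice and read in assay buffer by flow cytometry. Loss of red aggregate fluorescence scored as depolarized (JC-1 monomer) cells.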

The test system of test [7] is HeLa. Description: Induction of mitochondrial membrane depolarization in human HeLa cells after 28 hrs by JC-1 staining-based flow cytometric analysis. Format: functional, cell-based. In outline:
as §4

Test [8] deals with HeLa. Nature of the test: Induction of mitochondrial membrane depolarization in human HeLa cells at 10 uM after 28 hrs by JC-1 staining-based flow cytometric analysis (reference value: 4%). Format: functional. In outline:
as §4

Test [9] concerns HeLa. Description: Induction of apoptosis in human HeLa cells assessed as early apoptotic cells at 50 uM after 28 hrs by annexin V/FITC/propidium iodide staining-based flow cytometry (reference value: 2.6%). In kind it is functional.
The test system of test [10] is HeLa. Nature of the test: Induction of apoptosis in human HeLa cells assessed as viable cells at 50 uM after 28 hrs by annexin V/FITC/propidium iodide staining-based flow cytometry (reference value: 95.3%). In kind it is functional. The following applies: read-out: Activity.
Test [11] concerns the target DNA topoisomerase 2-alpha (Homo sapiens) (UniProt P11388). Nature of the test: Inhibition of human recombinant topoisomerase 2 alpha-mediated relaxation of supercoiled pBR322 plasmid DNA at 50 uM after 60 mins by electrophoretic analysis. In outline:
as §2

Test [12] addresses T1, DNA topoisomerase 1 (Homo sapiens) (UniProt P11387).
T1 sequence (whole entry): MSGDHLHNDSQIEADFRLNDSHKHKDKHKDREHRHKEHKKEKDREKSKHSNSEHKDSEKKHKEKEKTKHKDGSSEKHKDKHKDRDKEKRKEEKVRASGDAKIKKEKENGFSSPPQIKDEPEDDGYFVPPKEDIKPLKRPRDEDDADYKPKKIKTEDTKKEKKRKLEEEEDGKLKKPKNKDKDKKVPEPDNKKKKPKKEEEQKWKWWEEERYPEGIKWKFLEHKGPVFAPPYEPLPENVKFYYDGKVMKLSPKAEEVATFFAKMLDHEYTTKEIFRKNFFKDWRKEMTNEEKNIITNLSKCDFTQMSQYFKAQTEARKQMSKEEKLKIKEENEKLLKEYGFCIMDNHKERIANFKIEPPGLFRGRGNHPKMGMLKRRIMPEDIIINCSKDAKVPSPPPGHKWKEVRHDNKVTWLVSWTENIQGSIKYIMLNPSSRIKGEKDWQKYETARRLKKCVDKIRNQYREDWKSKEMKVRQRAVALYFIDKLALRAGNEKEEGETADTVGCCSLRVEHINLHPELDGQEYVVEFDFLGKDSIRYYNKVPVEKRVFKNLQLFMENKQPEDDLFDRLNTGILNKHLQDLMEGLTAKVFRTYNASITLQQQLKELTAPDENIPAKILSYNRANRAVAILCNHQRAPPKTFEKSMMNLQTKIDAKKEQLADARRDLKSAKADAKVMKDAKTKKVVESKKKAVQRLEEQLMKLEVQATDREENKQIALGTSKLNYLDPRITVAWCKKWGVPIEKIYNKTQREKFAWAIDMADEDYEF
Nature of the test: Inhibition of human recombinant topoisomerase 1-mediated relaxation of supercoiled pBR322 plasmid DNA at 100 uM after 60 mins by electrophoretic analysis. In outline: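 Relaxation assay: 0.25 µg supercoiled pBR322 incubated with 2U human recombinant topoisomerase I and compound for 60 min at 37°C. Stopped with SDS stop buffer plus 50 µg/mL proteinase K for 30 min at 37°C, run on 1% agarose at room temperature, then stained with 1 µg/mL ethidium bromide in TAE.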

Test [13] addresses DNA topoisomerase 2-alpha (Homo sapiens) (UniProt P11388). Nature of the test: Inhibition of human recombinant topoisomerase 2 alpha-mediated relaxation of supercoiled pBR322 plasmid DNA at 10 to 50 uM after 60 mins by electrophoretic analysis. The method in brief: as §2
In test [14] the test system is HeLa. Nature of the test: Induction of mitochondrial membrane depolarization in human HeLa cells at 15 uM after 28 hrs by JC-1 staining-based flow cytometric analysis (reference value: 4%). Format: functional. The method in brief: as §4
For test [15], the target named is DNA topoisomerase 2-alpha (Homo sapiens) (UniProt P11388). Description: Poisoning activity at human recombinant topoisomerase 2 alpha using supercoiled pBR322 plasmid DNA as substrate assessed as stabilization of covalent DNA-enzyme complex at 50 uM after 60 mins by electrophoretic analysis. In outline:
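Cleavage assay: 0.25 µg supercoiled pBR322 with 10 U human recombinant topoisomerase IIα and compound, 60 min at 37°C. Stopped with SDS buffer and 50 µg/mL proteinase K for 30 min at 37°C, then resolved on 1% agarose containing 0.5 µg/mL ethidium bromide in TBE, with UV imaging.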

DNA topoisomerase 2-alpha (Homo sapiens), sequence (P11388 whole entry): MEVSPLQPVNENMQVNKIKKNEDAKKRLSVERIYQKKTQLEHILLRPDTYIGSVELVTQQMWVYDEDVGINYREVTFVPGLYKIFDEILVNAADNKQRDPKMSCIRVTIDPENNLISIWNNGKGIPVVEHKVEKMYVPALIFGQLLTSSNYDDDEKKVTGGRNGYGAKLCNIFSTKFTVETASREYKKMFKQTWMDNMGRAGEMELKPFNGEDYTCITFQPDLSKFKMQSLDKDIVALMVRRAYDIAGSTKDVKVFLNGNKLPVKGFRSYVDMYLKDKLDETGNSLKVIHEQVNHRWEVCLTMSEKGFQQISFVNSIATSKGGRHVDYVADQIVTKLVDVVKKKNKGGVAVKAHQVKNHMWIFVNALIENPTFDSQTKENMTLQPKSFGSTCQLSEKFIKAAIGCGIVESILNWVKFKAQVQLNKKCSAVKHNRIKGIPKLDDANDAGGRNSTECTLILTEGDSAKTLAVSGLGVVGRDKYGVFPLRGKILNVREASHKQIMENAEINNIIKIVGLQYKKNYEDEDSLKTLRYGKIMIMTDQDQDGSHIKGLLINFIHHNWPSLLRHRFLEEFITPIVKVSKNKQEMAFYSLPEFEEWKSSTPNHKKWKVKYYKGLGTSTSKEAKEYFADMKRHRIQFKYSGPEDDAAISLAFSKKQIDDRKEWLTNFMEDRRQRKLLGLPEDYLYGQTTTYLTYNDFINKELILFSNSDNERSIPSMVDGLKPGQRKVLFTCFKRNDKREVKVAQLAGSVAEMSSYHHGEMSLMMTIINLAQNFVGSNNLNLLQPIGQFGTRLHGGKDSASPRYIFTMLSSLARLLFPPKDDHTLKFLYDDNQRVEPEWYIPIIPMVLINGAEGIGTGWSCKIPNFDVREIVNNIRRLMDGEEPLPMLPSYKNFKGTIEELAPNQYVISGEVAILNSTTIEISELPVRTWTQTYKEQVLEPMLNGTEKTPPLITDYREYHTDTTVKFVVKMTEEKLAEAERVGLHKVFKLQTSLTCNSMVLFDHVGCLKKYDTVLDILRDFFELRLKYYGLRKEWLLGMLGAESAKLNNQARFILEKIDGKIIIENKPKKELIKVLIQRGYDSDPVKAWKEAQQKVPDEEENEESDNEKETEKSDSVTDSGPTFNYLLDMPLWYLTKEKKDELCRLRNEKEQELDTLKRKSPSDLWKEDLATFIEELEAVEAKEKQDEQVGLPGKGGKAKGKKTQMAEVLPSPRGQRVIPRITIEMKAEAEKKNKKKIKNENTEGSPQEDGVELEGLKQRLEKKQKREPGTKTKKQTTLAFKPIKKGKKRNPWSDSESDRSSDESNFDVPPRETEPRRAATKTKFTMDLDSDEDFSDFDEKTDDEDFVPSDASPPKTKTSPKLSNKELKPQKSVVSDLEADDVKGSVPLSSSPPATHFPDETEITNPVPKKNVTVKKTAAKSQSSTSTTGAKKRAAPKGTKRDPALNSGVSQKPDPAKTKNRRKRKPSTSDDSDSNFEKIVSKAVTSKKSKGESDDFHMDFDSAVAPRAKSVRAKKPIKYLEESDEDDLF

For `CC/C(=C(\c1ccccc1)c1ccc(OCCN(C)C)cc1)c1ccccc1` [TAMOXIFEN], the GI50 in the test on HeLa [1] turned out to be 12 µM; in test [5], 32 µM; with A2780, 30.3 µM; with MCF7 it was 6.5 µM. In addition, the inhibition entry in test [2] was “inactive”. The Activity with HeLa [3] was 2.7%; with HeLa [4], 28%; in the test with HeLa [6], 26.2%; with HeLa [7], “Dose-dependent effect”; with HeLa [8], 3.9%; with HeLa [9], 29.9%. In addition, the viability at 50 µM in the test with HeLa [10] is 39.4%.
With `CC/C(=C(/c1ccc(NC(=O)C(C)C)cc1)c1ccc(OC)cc1)c1ccc(O)cc1`, the GI50 in the test on HeLa [1] stood at 5.8 µM; in [5], 29.3 µM; in the test with A2780, 13.6 µM; in the test on MCF7, 13.6 µM. Moreover, in test [11], the inhibition result was “Active”.
`CC/C(=C(/c1ccc(NC(=O)C(C)C)cc1)c1ccc(OC)cc1)c1ccc(Cl)cc1Cl`: the GI50 is 2.2 µM in the test with HeLa [1], greater than 50 µM in [5], 3.8 µM with A2780 and 6.6 µM with MCF7. Also, the Activity in the test with HeLa [3] was 2.1%; in the test with HeLa [4], 21.8%; in the test on HeLa [6] it was 80.3%; in the test on HeLa [14], 75.7%; with HeLa [7], “Dose-dependent effect”; in the test with HeLa [8] it was 51.8%. In addition, the Activity with HeLa [9] was found to be 44.4%. In addition, the inhibition result in test [12] is “inactive”. Further, in test [13], the inhibition result was “Active”. Moreover, the outcome in [15] was Active. In addition, in the test on HeLa [10], the viability at 50 µM was determined as 31.7%.
On to `CC/C(=C(/c1ccccc1)c1ccc(NC(=O)C(C)C)cc1)c1ccc(O)cc1`, for which the GI50 in the test with HeLa [1] was determined as 5.1 µM; in [5] it was 12.1 µM; in the test with A2780, 4.6 µM; in the test on MCF7, 8.5 µM. Moreover, the inhibition entry in test [11] was “Active”.
For the compound `CC/C(=C(\c1ccccc1)c1ccc(NC(=O)C(C)C)cc1)c1ccc(Cl)cc1Cl`, the GI50 in the test on HeLa [1] is 3.3 µM; in [5], greater than 50 µM; in the test with A2780, 8.4 µM; in the test with MCF7 it was 8.3 µM. Besides, the result in test [15] was Active.
